From ChEMBL document CHEMBL1125686, “(Benzoylphenyl)piperidines: a new class of immunomodulators” (1991)

Key:
[1] = system: Mus musculus; experiment: Proliferation induced by the mitogen alone-Concanavalin A (control blastogenesis), in mice cells dosed at 5 ug/mL; type: functional; parameters: unit not given here
How it was run: (§1)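 Splenocytes from female DBA/2 mice, 6–9 weeks old; red cells lysed with cold 0.17 M NH₄Cl. Cells plated at 5 × 10⁶ cells/mL in RPMI 1640 with 5% FCS, with compound (5–80 μg/mL range) and Con A, PWM or PHA at a batch-optimized concentration. Cultured 72 h at 37 °C, 5% CO₂, with [³H]thymidine for the final 24 h, read by scintillation. Triplicate wells; mean ± SD of three cultures.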

[2] = system: Mus musculus; experiment: Percent of restoration of T- cell markers in nude mice (in vivo); type: functional
How it was run: (§2)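 Female nu/nu mice, 6–9 weeks old, dosed by gastric tube in 0.2 mL 2% arabic gum with 0.1% Tween-80; controls received vehicle only. Spleens taken 24 h later and splenocytes prepared. Thy1⁺ cells counted by direct FITC anti-Thy1 staining under epifluorescence. Five animals per group, mean ± SD.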

[3] = system: Mus musculus; experiment: […] induction of Thyl+ antigen expression on murine bone marrow cells at the concentration of 2.5 uM(Fraction A).(treated); type: functional
How it was run: (§3)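 Bone marrow from female C57 BL/6 mice, 5–8 weeks old, separated on a discontinuous BSA gradient. Fraction A (lowest density) and fraction B (next lowest) resuspended at 10⁶ cells/mL in HBSS with 5% BSA. Cells incubated 24 h with one compound concentration, then stained directly with FITC anti-Thy1 and counted by epifluorescence microscopy. % Thy1⁺ cells recorded for treated and control cultures.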

[4] = system: Mus musculus; experiment: Percent of Thyl+ positive cells / spleen x 10 e6 in nude mice (in vivo); type: functional; how it was run: as §2
[5] = system: Mus musculus; experiment: Percent of restoration in nude mice (in vivo); type: functional; how it was run: as §2
[6] = system: Mus musculus; experiment: Maximal proliferation induced in the presence of the mitogen-Concanavalin A (stimulated blastogenesis) in mice cells dosed at 5 ug/mL; type: functional; parameters: unit not given here; how it was run: as §1
[7] = system: Mus musculus; experiment: Percent of Thyl+ positive cells, in nude mice (in vivo); type: functional; how it was run: as §2
[8] = system: Mus musculus; experiment: […] induction of Thyl+ antigen expression on murine bone marrow cells at the concentration of 2.5 uM(Fraction B).(treated); type: functional; how it was run: as §3
[9] = system: Mus musculus; experiment: […] induction of Thyl+ antigen expression on murine bone marrow cells at the concentration of 2.5 uM(Fraction B).(Control group); type: functional; how it was run: as §3
[10] = system: Mus musculus; experiment: […] induction of Thyl+ antigen expression on murine bone marrow cells at the concentration of 2.5 uM(Fraction A).(Control group); type: functional; how it was run: as §3
[11] = system: Mus musculus; experiment: […] induction of Thyl+ antigen expression on murine bone marrow cells at the concentration of 2.7 uM(Fraction A).(Control group); type: functional; how it was run: as §3
[12] = system: Mus musculus; experiment: […] induction of Thyl+ antigen expression on murine bone marrow cells at the concentration of 2.7 uM(Fraction B).(Control group); type: functional; how it was run: as §3
[13] = species on record: Mus musculus; experiment: Maximal proliferation induced in the presence of the mitogen-PWM ( stimulated blastogenesis) in Mice cells at a dose of 40 ug/mL; type: functional; parameters: unit not given here; how it was run: as §1
[14] = species on record: Mus musculus; experiment: Proliferation induced by the mitogen alone-PWM (control blastogenesis), in Mice cells at a dose of 40 ug/mL; type: functional; parameters: unit not given here
How it was run: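 Splenocytes from female DBA/2 mice aged 6–9 weeks, red cells lysed with cold 0.17 M NH4Cl, cultured at 5 × 10⁶ cells/mL in RPMI 1640 with 5% FCS. Pokeweed mitogen added at a batch-adjusted optimal level, 72 h at 37 °C, 5% CO2. [³H]thymidine pulse for the final 24 h, then scintillation counting. Triplicates; mean ± SD of three cultures.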

[15] = system: Mus musculus; experiment: […] induction of Thyl+ antigen expression on murine bone marrow cells at the concentration of 2.7 uM(Fraction A).(treated); type: functional; how it was run: as §3
[16] = system: Mus musculus; experiment: […] induction of Thyl+ antigen expression on murine bone marrow cells at the concentration of 2.7 uM(Fraction B).(treated); type: functional; how it was run: as §3
[17] = species on record: Mus musculus; experiment: Maximal proliferation induced in the presence of the mitogen-PWM ( stimulated blastogenesis) in Mice cells at a dose of 10 ug/mL; type: functional; parameters: unit not given here; how it was run: as §1
[18] = species on record: Mus musculus; experiment: Proliferation induced by the mitogen alone-PWM (control blastogenesis), in Mice cells at a dose of 10 ug/mL; type: functional; parameters: unit not given here; how it was run: as §1
[19] = system: Mus musculus; experiment: […] induction of Thyl+ antigen expression on murine bone marrow cells at the concentration of 3 uM(Fraction A).(treated); type: functional; how it was run: as §3
[20] = species on record: Mus musculus; experiment: Proliferation induced by the mitogen alone-PHA (control blastogenesis), in Mice cells at a dose of 5 ug/mL; type: functional; parameters: unit not given here; how it was run: as §1
[21] = species on record: Mus musculus; experiment: Maximal proliferation induced in the presence of the mitogen-PHA ( stimulated blastogenesis) in Mice cells at a dose of 10 ug/mL
[22] = system: Mus musculus; experiment: […] induction of Thyl+ antigen expression on murine bone marrow cells at the concentration of 3 uM(Fraction B).(Control group); type: functional; how it was run: as §3
[23] = system: Mus musculus; experiment: […] induction of Thyl+ antigen expression on murine bone marrow cells at the concentration of 3 uM(Fraction A).(Control group); type: functional; how it was run: as §3
[24] = system: Mus musculus; experiment: […] induction of Thyl+ antigen expression on murine bone marrow cells at the concentration of 3 uM(Fraction B).(treated); type: functional; how it was run: as §3
[25] = system: Mus musculus; experiment: […] induction of Thyl+ antigen expression on murine bone marrow cells at the concentration of 2.9 uM(Fraction A).(treated); type: functional; how it was run: as §3
[26] = system: Mus musculus; experiment: […] induction of Thyl+ antigen expression on murine bone marrow cells at the concentration of 2.9 uM(Fraction B).(treated); type: functional; how it was run: as §3
[27] = system: Mus musculus; experiment: […] induction of Thyl+ antigen expression on murine bone marrow cells at the concentration of 2.9 uM(Fraction A).(Control group); type: functional; how it was run: as §3
[28] = system: Mus musculus; experiment: […] induction of Thyl+ antigen expression on murine bone marrow cells at the concentration of 2.9 uM(Fraction B).(Control group); type: functional; how it was run: as §3
[29] = system: Mus musculus; experiment: […] induction of Thyl+ antigen expression on murine bone marrow cells at the concentration of 3.2 uM(Fraction B).(Control group); type: functional; how it was run: as §3
[30] = system: Mus musculus; experiment: […] induction of Thyl+ antigen expression on murine bone marrow cells at the concentration of 3.2 uM(Fraction A).(Control group); type: functional; how it was run: as §3
[31] = system: Mus musculus; experiment: […] induction of Thyl+ antigen expression on murine bone marrow cells at the concentration of 3.2 uM(Fraction A).(treated); type: functional; how it was run: as §3
[32] = system: Mus musculus; experiment: […] induction of Thyl+ antigen expression on murine bone marrow cells at the concentration of 3.2 uM(Fraction B).(treated); type: functional; how it was run: as §3
[33] = system: Mus musculus; experiment: […] induction of Thyl+ antigen expression on murine bone marrow cells at the concentration of 7 uM(Fraction A).(treated)); type: functional; how it was run: as §3
[34] = species on record: Mus musculus; experiment: Proliferation induced by the mitogen alone-PHA (control blastogenesis), in Mice cells at a dose of 10 ug/mL; type: functional; how it was run: as §1
[35] = system: Mus musculus; experiment: […] induction of Thyl+ antigen expression on murine bone marrow cells at the concentration of 7 uM(Fraction B).(treated); type: functional; how it was run: as §3
[36] = system: Mus musculus; experiment: […] induction of Thyl+ antigen expression on murine bone marrow cells at the concentration of 7 uM(Fraction A).(Control group); type: functional; how it was run: as §3
[37] = system: Mus musculus; experiment: […] induction of Thyl+ antigen expression on murine bone marrow cells at the concentration of 7 uM(Fraction B).(Control group); type: functional; how it was run: as §3
[38] = species on record: Mus musculus; experiment: Maximal proliferation induced by the test compound in the presence of the mitogen-PHA ( stimulated blastogenesis) in Mice cells at a dose of 10 ug/mL; type: functional; how it was run: as §1

| Compound | Proliferative response [1] | Restoration [2] [%] | Thylpositive cells/spleen [4] [cells/spleen] | Restoration [5] [%] | Proliferative response [6] | Thylpositive cells [7] [%] | Proliferative response [13] | Proliferative response [14] | Proliferative response [17] | Proliferative response [18] | Proliferative response [20] | Proliferative response [21] | also measured |
| --- | --- | --- | --- | --- | --- | --- | --- | --- | --- | --- | --- | --- | --- |
| CCOC(=O)Nc1ccc(N2CCC(C)CC2)c(C(=O)c2ccc(Cl)cc2)c1 | 8 | 3.2 | 2.5e+06 | 3.3 | 16.3 | 3.4 |  |  |  |  |  |  | Differentiation [3]: 11.6%; Differentiation [8]: 5.5%; Differentiation [9]: 6.1%; Differentiation [10]: 6.1% |
| CC1CCCCN1c1ccc(N)cc1C(=O)c1ccc(Cl)cc1 (stereo not drawn) | 131.5 |  |  |  | 295 |  | 58.1 | 55.8 |  |  |  |  | Differentiation [11]: 5.6%; Differentiation [12]: 5%; Differentiation [15]: 6%; Differentiation [16]: 4.4% |
| Nc1ccc(N2CCC(c3ccccc3)CC2)c(C(=O)c2ccc(Cl)cc2)c1 | 263.2 | 12.5 | 3.2e+06 | 7.4 | 294.1 | 5.5 |  |  | 115.3 | 95.7 | 59.9 | 54.4 | Differentiation [19]: 7%; Differentiation [22]: 5.2%; Differentiation [23]: 3.8%; Differentiation [24]: 6.4% |
| CC1CCN(c2ccc(N)cc2C(=O)c2ccc(Cl)cc2)CC1C (stereo not drawn) | 48.6 |  |  |  | 50.2 |  | 75.8 | 67.3 |  |  |  |  | Differentiation [25]: 8.8%; Differentiation [26]: 3%; Differentiation [27]: 6.1%; Differentiation [28]: 6.1% |
| CCCCC1CCN(c2ccc(N)cc2C(=O)c2ccc(Cl)cc2)CC1 | 211.8 | 3.6 | 2.05e+06 | 0.6 | 289.2 | 3.5 |  |  | 81.7 | 78.4 | 51.3 | 59.1 | Differentiation [29]: 5.2%; Differentiation [30]: 3.8%; Differentiation [31]: 4.2%; Differentiation [32]: 6.4% |
| CC1CCN(c2ccc(N)cc2C(=O)c2ccc(Cl)cc2)CC1 | 194.5 | 14.3 | 6.65e+06 | 24.5 | 269.5 | 6.9 | 101.9 | 36.5 |  |  |  |  | Differentiation [33]: 11.5%; Proliferative response [34]: 12.8; Differentiation [35]: 11.4%; Differentiation [36]: 5.6%; Differentiation [37]: 5%; Proliferative response [38]: 43.5 |
